Experimental findings from ChEMBL document CHEMBL1926593, “Studies on the synthesis and antibacterial activity of 3,6-disubstituted 1,2,4-triazolo[3,4-b]1,3,4-thiadiazoles” (2012) are described below.

One experiment deals with Micrococcus luteus. As to the kind of experiment: Antibacterial activity against drug-sensitive Micrococcus luteus ATCC 10240 by broth microdilution method. The format is functional. The method in brief: (§1)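 Broth microdilution per CLSI recommendation. MIC is the lowest concentration with no visible growth. MBC is the lowest concentration giving >99.9% reduction in CFU of the initial inoculum. Ampicillin, cefuroxime and vancomycin served as reference agents.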
On the technique in general: In broth dilution the organism is exposed to a series of concentrations in liquid medium.

Experiment [1] relates to Staphylococcus aureus. Kind of experiment: Antibacterial activity against methicillin-resistant Staphylococcus aureus ATCC 14001 by broth microdilution method. The class given is functional. The method in brief:
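Broth microdilution following CLSI recommendations. MIC was read as the lowest concentration giving no visible growth. Ampicillin, cefuroxime and vancomycin were the reference antibacterials.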

Experiment [2] deals with Staphylococcus aureus. Kind of experiment: Ratio of MBC to MIC for methicillin-resistant Staphylococcus aureus ATCC 14001. The class given is functional. The method in brief:
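Broth microdilution following CLSI recommendations. MIC was the lowest concentration with no visible growth. MBC was the lowest concentration giving a >99.9% reduction in CFU relative to the initial inoculum. The ratio was taken from these two values.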

The subject of experiment [3] is Bacillus subtilis. As to the kind of experiment: Ratio of ampicillin MIC to compound MIC for drug-sensitive Bacillus subtilis ATCC 6633 by broth microdilution method. The class given is functional.
For experiment [4], the system named is Bacillus cereus. Kind of experiment: Ratio of ampicillin MIC to compound MIC for drug-sensitive Bacillus cereus ATCC 10876 by broth microdilution method. The format is functional.
The subject of a further experiment is Escherichia coli. As to the kind of experiment: Antibacterial activity against drug-sensitive Escherichia coli ATCC 25922 by broth microdilution method. The class given is functional, organism-based. The method in brief:
as §1

A further experiment deals with Klebsiella pneumoniae. As to the kind of experiment: Antibacterial activity against drug-sensitive Klebsiella pneumoniae ATCC 13883 by broth microdilution method. The format is functional, organism-based. The method in brief:
as §1

Another experiment concerns Proteus mirabilis. Kind of experiment: Antibacterial activity against drug-sensitive Proteus mirabilis ATCC 12453 by broth microdilution method. The format is functional, organism-based. The method in brief: as §1
Another experiment concerns Pseudomonas aeruginosa. Kind of experiment: Antibacterial activity against drug-sensitive Pseudomonas aeruginosa ATCC 9027 by broth microdilution method. The format is functional, organism-based. The method in brief: as §1
Experiment [5] has as its system Staphylococcus aureus. Kind of experiment: Antibacterial activity against drug-sensitive Staphylococcus aureus ATCC 25923 by broth microdilution method. The class given is functional. The method in brief:
as §1

Experiment [6] concerns Staphylococcus aureus. Kind of experiment: Antibacterial activity against drug-sensitive Staphylococcus aureus ATCC 6538 by broth microdilution method. The format is functional. The method in brief:
as §1

Experiment [7] has as its system Staphylococcus epidermidis. As to the kind of experiment: Antibacterial activity against drug-sensitive Staphylococcus epidermidis ATCC 12228 by broth microdilution method. The format is functional. The method in brief:
as §1

Experiment [8] deals with Bacillus subtilis. Kind of experiment: Antibacterial activity against drug-sensitive Bacillus subtilis ATCC 6633 by broth microdilution method. The class given is functional. The method in brief: as §1
The subject of experiment [9] is Bacillus cereus. As to the kind of experiment: Antibacterial activity against drug-sensitive Bacillus cereus ATCC 10876 by broth microdilution method. The class given is functional. The method in brief:
as §1

In experiment [10] the test system is Bacillus cereus. As to the kind of experiment: Ratio of cefuroxime MIC to compound MIC for drug-sensitive Bacillus cereus ATCC 10876 by broth microdilution method. The class given is functional.

≈ marks a conversion by molar mass, not a printed value. Calls of active or inactive are those of the source.

With `Clc1ccc(Nc2nn3c(-c4ccc(Cl)cc4)nnc3s2)cc1`, the MBC (commonly the smallest concentration meeting the test's criterion for killing) in the experiment with Micrococcus luteus is 31.2 µg/mL (≈ 86.3 µM); against Staphylococcus aureus [1] it was 62.5 µg/mL (≈ 173 µM); in the experiment on Staphylococcus aureus [5] it was 62.5 µg/mL (≈ 173 µM); against Staphylococcus aureus [6] it was 62.5 µg/mL (≈ 173 µM); in experiment [7], 15.6 µg/mL (≈ 43.1 µM); in the experiment with Bacillus subtilis [8], 7.81 µg/mL (≈ 21.6 µM). Also, in the experiment on Bacillus cereus [9], the minimum bactericidal concentration (MBC) was determined as 31.2 µg/mL (≈ 86.3 µM). Further, the minimum inhibitory concentration (MIC) (as a rule, the lowest concentration found to suppress growth) against Micrococcus luteus is 15.6 µg/mL (≈ 43.1 µM); against Staphylococcus aureus [1], 7.81 µg/mL (≈ 21.6 µM); in the experiment with Staphylococcus aureus [5] it was 3.91 µg/mL (≈ 10.8 µM); against Staphylococcus aureus [6] it was 0.98 µg/mL (≈ 2.71 µM); in experiment [7] it was 3.91 µg/mL (≈ 10.8 µM); against Bacillus subtilis [8] it was 3.91 µg/mL (≈ 10.8 µM). The same molecule yielded an MIC against Bacillus cereus [9] of 7.81 µg/mL (≈ 21.6 µM). Moreover, the Ratio in the experiment on Staphylococcus aureus [2] stood at 8; in the experiment on Bacillus subtilis [3], 4; in the experiment on Bacillus cereus [4], 8. Besides, the outcome in the experiment on Escherichia coli, with Klebsiella pneumoniae, in the experiment with Proteus mirabilis and with Pseudomonas aeruginosa was inactive.
Regarding `Clc1ccc(-c2nnc3sc(Nc4ccc(Br)cc4)nn23)cc1`, the MBC in the experiment on Micrococcus luteus came to 15.6 µg/mL (≈ 38.4 µM); against Staphylococcus aureus [1], 125 µg/mL (≈ 307 µM); with Staphylococcus aureus [5], 31.2 µg/mL (≈ 76.8 µM); in the experiment with Staphylococcus aureus [6] it was 31.2 µg/mL (≈ 76.8 µM); in experiment [7], 1.95 µg/mL (≈ 4.79 µM); in the experiment on Bacillus subtilis [8], 1.95 µg/mL (≈ 4.79 µM). Moreover, the minimum bactericidal concentration (MBC) with Bacillus cereus [9] worked out at 15.6 µg/mL (≈ 38.4 µM). The MIC turned out to be 15.6 µg/mL (≈ 38.4 µM) with Micrococcus luteus; 7.81 µg/mL (≈ 19.2 µM) in the experiment with Staphylococcus aureus [1]; 1.95 µg/mL (≈ 4.79 µM) in the experiment with Staphylococcus aureus [5]; 0.98 µg/mL (≈ 2.41 µM) against Staphylococcus aureus [6]; 1.95 µg/mL (≈ 4.79 µM) in [7]; 1.95 µg/mL (≈ 4.79 µM) against Bacillus subtilis [8]. This molecule also registered a minimum inhibitory concentration (MIC) against Bacillus cereus [9] of 15.6 µg/mL (≈ 38.4 µM). In addition, the Ratio with Staphylococcus aureus [2] came to 16; with Bacillus subtilis [3], 8; with Bacillus cereus [4], 4; in the experiment with Bacillus cereus [10] it was 2. The result with Escherichia coli, in the experiment on Klebsiella pneumoniae, with Proteus mirabilis and in the experiment on Pseudomonas aeruginosa was inactive.
`Clc1ccc(Nc2nn3c(-c4ccccc4Cl)nnc3s2)cc1`: the minimum bactericidal concentration (MBC) in the experiment with Micrococcus luteus was determined as 15.6 µg/mL (≈ 43.1 µM); in the experiment with Staphylococcus aureus [1], 62.5 µg/mL (≈ 173 µM); in the experiment on Staphylococcus aureus [5], 31.2 µg/mL (≈ 86.3 µM); in the experiment on Staphylococcus aureus [6], 15.6 µg/mL (≈ 43.1 µM); in experiment [7] it was 15.6 µg/mL (≈ 43.1 µM); against Bacillus subtilis [8] it was 15.6 µg/mL (≈ 43.1 µM). Also, the minimum bactericidal concentration (MBC) in the experiment with Bacillus cereus [9] turned out to be 3.91 µg/mL (≈ 10.8 µM). Also, the minimum inhibitory concentration (MIC) was determined as 7.81 µg/mL (≈ 21.6 µM) against Micrococcus luteus; 1.95 µg/mL (≈ 5.38 µM) in the experiment on Staphylococcus aureus [1]; 15.6 µg/mL (≈ 43.1 µM) in the experiment on Staphylococcus aureus [5]; 15.6 µg/mL (≈ 43.1 µM) against Staphylococcus aureus [6]; 3.91 µg/mL (≈ 10.8 µM) in experiment [7]; 3.91 µg/mL (≈ 10.8 µM) against Bacillus subtilis [8]. Moreover, the MIC with Bacillus cereus [9] was determined as 3.91 µg/mL (≈ 10.8 µM). Also, the Ratio was determined as 32 in the experiment with Staphylococcus aureus [2], 4 with Bacillus subtilis [3], 16 in the experiment with Bacillus cereus [4] and 8 in the experiment with Bacillus cereus [10]. Besides, the result in the experiment on Escherichia coli, in the experiment on Klebsiella pneumoniae, in the experiment on Proteus mirabilis and with Pseudomonas aeruginosa was inactive.
In the case of `Brc1ccc(Nc2nn3c(-c4ccccc4)nnc3s2)cc1`, the minimum bactericidal concentration (MBC) in the experiment with Micrococcus luteus came to 7.81 µg/mL (≈ 21 µM); in the experiment with Staphylococcus aureus [1] it was 62.5 µg/mL (≈ 168 µM); in the experiment on Staphylococcus aureus [5], 31.2 µg/mL (≈ 83.9 µM); in the experiment with Staphylococcus aureus [6], 125 µg/mL (≈ 336 µM); in [7] it was 0.98 µg/mL (≈ 2.63 µM); against Bacillus subtilis [8], 1.91 µg/mL (≈ 5.13 µM). The same molecule returned an MBC with Bacillus cereus [9] of 15.6 µg/mL (≈ 42 µM). In addition, the minimal inhibitory concentration (MIC) against Micrococcus luteus was found to be 3.91 µg/mL (≈ 10.5 µM); with Staphylococcus aureus [1] it was 7.81 µg/mL (≈ 21 µM); with Staphylococcus aureus [5], 0.98 µg/mL (≈ 2.63 µM); in the experiment with Staphylococcus aureus [6], 15.6 µg/mL (≈ 42 µM); in experiment [7], 0.49 µg/mL (≈ 1.32 µM); with Bacillus subtilis [8] it was 0.98 µg/mL (≈ 2.63 µM). In addition, the lowest concentration to inhibit growth with Bacillus cereus [9] (MIC) was 15.6 µg/mL (≈ 42 µM). Moreover, the Ratio in the experiment on Staphylococcus aureus [2] turned out to be 8; with Bacillus subtilis [3] it was 16; in the experiment on Bacillus cereus [4] it was 4; in the experiment on Bacillus cereus [10], 2. Moreover, the outcome in the experiment on Escherichia coli, with Klebsiella pneumoniae, in the experiment with Proteus mirabilis and with Pseudomonas aeruginosa was inactive.
On to `Clc1ccccc1-c1nnc2sc(Nc3ccc(Br)cc3)nn12`, for which the MBC against Micrococcus luteus was 7.81 µg/mL (≈ 19.2 µM); in the experiment with Staphylococcus aureus [1], 15.6 µg/mL (≈ 38.4 µM); against Staphylococcus aureus [5], 15.6 µg/mL (≈ 38.4 µM); in the experiment with Staphylococcus aureus [6] it was 62.5 µg/mL (≈ 154 µM); in experiment [7], 3.91 µg/mL (≈ 9.61 µM); in the experiment on Bacillus subtilis [8], 15.6 µg/mL (≈ 38.4 µM). The minimum bactericidal concentration (MBC) with Bacillus cereus [9] turned out to be 15.6 µg/mL (≈ 38.4 µM). Further, the MIC against Micrococcus luteus stood at 7.81 µg/mL (≈ 19.2 µM); in the experiment on Staphylococcus aureus [1] it was 1.95 µg/mL (≈ 4.79 µM); in the experiment with Staphylococcus aureus [5] it was 1.95 µg/mL (≈ 4.79 µM); with Staphylococcus aureus [6], 7.81 µg/mL (≈ 19.2 µM); in [7], 0.98 µg/mL (≈ 2.41 µM); in the experiment on Bacillus subtilis [8] it was 1.95 µg/mL (≈ 4.79 µM). This molecule also returned an MIC in the experiment with Bacillus cereus [9] of 7.81 µg/mL (≈ 19.2 µM). Moreover, the Ratio in the experiment on Staphylococcus aureus [2], in the experiment with Bacillus subtilis [3] and with Bacillus cereus [4] was 8 each time. Moreover, the outcome with Escherichia coli, in the experiment with Klebsiella pneumoniae, in the experiment with Proteus mirabilis and in the experiment on Pseudomonas aeruginosa was inactive.
Regarding `CC1(C)S[C@@H]2[C@H](NC(=O)[C@H](N)c3ccccc3)C(=O)N2[C@H]1C(=O)O` [AMPICILLIN], the minimal inhibitory concentration (MIC) against Bacillus cereus [9] was 62.5 µg/mL (≈ 179 µM).
